Assay results taken from PMC12783166 (Clinical Pharmacokinetics, 2025).
Where “and” joins values, the source holds several entries; their conditions need not be identical. Equal entries are not always repeated. Entries after “also recorded” stand apart in the source; their conditions may differ.

Key:
[1] = Phase 3 population PK model; type: in vivo, human
Method in brief: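 Nonlinear mixed-effects model fitted by FOCE with interaction to pooled plasma and dried-blood-spot LC-MS/MS concentrations from 12 phase 1, 1 phase 2b/3 and 1 phase 3 study (healthy participants and migraine patients, single/multiple oral doses). Plasma LLOQ 0.1 or 1.0 ng/mL, DBS 2.5 ng/mL. Below-LLOQ samples and |CWRES| > 6 excluded. Log-normal IIV. Covariates added stepwise (ΔOFV 6.63, P < 0.01).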

[2] = Covariate evaluation of model-predicted 60 mg steady-state exposures; type: in vivo, human
Method in brief: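 Final population model predicted steady-state AUC24 and Cmax for 60 mg once daily in EM phase 2b/3, EM phase 3 and CM phase 3 patients. Covariates included renal function, age, sex, weight, race and comedication with BCRP inhibitors, BCRP substrates or statins. Each subgroup is given as a geometric mean ratio with 95% CI against its reference group.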

OATP1B3 = settings: cited from earlier work
[3] = Phase 3 Model, fractional covariate effect
[4] = Phase 3 Model, multiple rifampin doses and a single atogepant dose
[5] = Phase 3 Model, proportional residual error
[6] = Phase 3 Model, single-dose atogepant and single-dose rifampin
[7] = model-predicted steady state, 60 mg daily

## C[C@@H]1[C@H](c2c(F)ccc(F)c2F)C[C@H](NC(=O)c2cnc3c(c2)C[C@@]2(C3)C(=O)Nc3ncccc32)C(=O)N1CC(F)(F)F [atogepant, Atogepant]
[1]; Phase 3 Model
  Blood concentrations as percentage of those in plasma: 57.3%
  Blood-plasma ratio: 0.573
  Effect of concomitant statins on CL/F and Frel: not found to have a significant effect
  Fraction zero-order absorption (Fk0): 0.693
  Frel at the 60-mg dose compared with the 10-mg dose: approximately 1.24 fold
  Higher Frel with coadministration of itraconazole: 1.95 fold
  IIV on CL/F: 15.6 % CV
  IIV on Frel: 48.4 % CV
  IIV on Q/F: 68.6 % CV
  IIV on Tk0: 40.4 % CV
  IIV on V2/F: 77.5 % CV
  IOV on Frel: 19.3 % CV
[1]; Phase 3 Model, 60 mg reference dose
  Duration zero-order absorption [Tk0 (h)]: 0.908 h
[1]; Phase 3 Model, CGP-PK-02
  Residual variability error term: 22.8 % CV
[1]; Phase 3 Model, EM phase 2b/3 study
  Residual variability error term: 58.5 % CV
[1]; Phase 3 Model, P-gp inhibitor
  Lower CL/F with coadministration of quinidine: 28.5%
[1]; Phase 3 Model, all phase 1 studies except CGP-PK-02
  Residual variability error term: 30.7 % CV
[1]; Phase 3 Model, covariance of IIV
  CovQ/F,V2/F: 0.422
[1]; [3]
  Food effect on ALAG: 0.672
  Itraconazole effect on Frel: 0.949
  Rifampin effect on Frel after first dose: 1.42
  Rifampin effect on Frel following multiple doses: −0.248
[1]; Phase 3 Model, healthy participants
  Apparent clearance healthy participants [CL/F (L/h)]: 22.9 L/h
[1]; Phase 3 Model, high-fat meal
  Absorption lag time following a high-fat meal: 0.46 h
[1]; [4]
  Decrease of Frel with multiple rifampin doses: 24.8%
  Increase of CL/F with multiple rifampin doses: 1.82 fold
[1]; Phase 3 Model, patients with EM
  Apparent clearance patients [CL/F (L/h)]: 17.4 L/h
[1]; Phase 3 Model, patients with EM vs healthy participants
  CL/F lower in patients than in healthy participants: 23.7%
[1]; Phase 3 Model, phase 3 studies
  Residual variability error term: 49.1 % CV
[1]; Phase 3 Model, power exponent, body weight/76.8 kg
  Exponential weight effect on V1/F: 0.411
[1]; Phase 3 Model, power exponent, dose/60 mg
  Exponential dose effect on Frel: 0.119
[1]; [5]
  σprop: 0.307
  σprop (ADVANCE and PROGRESS studies): 0.491
  σprop (study CGP-MD-01): 0.585
  σprop (study CGP-PK-02): 0.228
[1]; Phase 3 Model, relative to normal liver function or mild or moderate hepatic impairment
  Lower CL/F with severe hepatic impairment: 36.6%
[1]; [6]
  Higher Frel with single-dose rifampin: 2.4 fold
  Lower CL/F with single-dose rifampin: ~ 13% and 12.8%
[1]; Phase 3 Model, strong CYP3A4 inhibitor
  Lower CL/F with coadministration of itraconazole: 66.2%
[1]; Phase 3 Model, variance of IIV
  ω^2CL/F: 0.0243
  ω^2Frel: 0.234
  ω^2Q/F: 0.471
  ω^2V2/F: 0.601
  ω^2tk0: 0.163
[1]; Phase 3 Model, variance of IOV
  ω^2IOVFrel: 0.0373
[1]; Phase 3 Model, without food
  Lag time [ALAG (h)]: 0.276 h
[1]; human, plasma, oral
  Vd/F: 86.1 L
[2]; model-predicted
  Effect of mild or moderate renal impairment on atogepant PK: no clinically relevant effect
[2]; [7]
  Change of Cmax with BCRP inhibitors: No change; also recorded: no impact
  Decrease of AUC24 with use of BCRP inhibitors: 1%
  Decrease of AUC24 with use of BCRP substrates: 3%
  Decrease of Cmax with use of BCRP substrates: 3%
  Increase of AUC24 with use of statins: 14%
  Increase of Cmax with use of statins: 13%
[2]; model-predicted, 60 mg daily, compared with reference groups
  Effect of age, BCRP inhibitors, BCRP substrates, statins, body weight, race, renal function and sex on steady-state AUC24 and Cmax: < 20%
OATP1B3
  Transporter substrate status: substrate
